1 molecule from ChEMBL document CHEMBL3877241 (J Med Chem, 2016) can be followed below.

Each structure is given as a SMILES string.

Data set [1] addresses Histone deacetylase 1 (Homo sapiens, UniProt Q13547). The data set is described as follows: Inhibition of full length human recombinant C-terminal FLAG/His-tagged HDAC1 (1 to 482 residues) expressed in sf21 cells preincubated with enzyme followed by fluorogenic Arg-His-Lys-Lys(Ac)-AMC substrate addition measured after 2 hrs by fluorescence assay.
Data set [2] deals with T1, Protein deacetylase HDAC6 (Homo sapiens, UniProt Q9UBN7).
T1 sequence (Q9UBN7 whole entry): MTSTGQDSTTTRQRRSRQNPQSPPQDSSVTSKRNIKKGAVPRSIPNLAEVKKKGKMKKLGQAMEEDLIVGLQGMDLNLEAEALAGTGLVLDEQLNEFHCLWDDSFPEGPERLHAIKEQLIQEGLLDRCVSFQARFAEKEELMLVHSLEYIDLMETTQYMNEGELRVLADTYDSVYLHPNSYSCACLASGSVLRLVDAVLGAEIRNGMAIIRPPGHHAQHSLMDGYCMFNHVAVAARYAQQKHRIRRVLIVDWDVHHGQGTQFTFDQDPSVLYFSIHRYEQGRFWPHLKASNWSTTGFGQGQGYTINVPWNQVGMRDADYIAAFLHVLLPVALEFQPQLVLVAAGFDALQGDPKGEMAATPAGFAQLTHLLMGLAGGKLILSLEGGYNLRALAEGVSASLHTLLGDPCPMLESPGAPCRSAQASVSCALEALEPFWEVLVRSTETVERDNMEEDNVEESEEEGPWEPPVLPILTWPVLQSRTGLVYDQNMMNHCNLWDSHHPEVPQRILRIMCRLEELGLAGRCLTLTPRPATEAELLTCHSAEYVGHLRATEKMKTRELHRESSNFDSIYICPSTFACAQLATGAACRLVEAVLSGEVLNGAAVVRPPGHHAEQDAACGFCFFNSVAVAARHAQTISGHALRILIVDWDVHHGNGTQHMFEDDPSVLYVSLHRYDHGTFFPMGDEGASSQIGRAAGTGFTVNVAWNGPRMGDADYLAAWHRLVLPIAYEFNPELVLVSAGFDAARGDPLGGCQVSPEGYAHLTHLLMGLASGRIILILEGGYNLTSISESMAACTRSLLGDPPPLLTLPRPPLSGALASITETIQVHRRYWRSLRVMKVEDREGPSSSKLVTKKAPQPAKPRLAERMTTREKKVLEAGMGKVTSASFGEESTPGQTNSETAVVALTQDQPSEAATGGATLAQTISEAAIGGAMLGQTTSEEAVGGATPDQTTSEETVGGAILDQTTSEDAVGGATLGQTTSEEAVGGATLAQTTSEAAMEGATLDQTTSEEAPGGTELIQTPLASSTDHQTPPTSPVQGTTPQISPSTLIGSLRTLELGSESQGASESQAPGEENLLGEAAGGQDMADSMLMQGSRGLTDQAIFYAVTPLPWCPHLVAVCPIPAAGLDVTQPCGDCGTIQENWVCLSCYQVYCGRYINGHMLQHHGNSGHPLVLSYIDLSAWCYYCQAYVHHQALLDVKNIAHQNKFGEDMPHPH
Put plainly: Inhibition of full length human recombinant N-terminal GST-tagged HDAC6 (1 to 1215 residues) expressed in sf9 cells preincubated with enzyme followed by fluorogenic Arg-His-Lys-Lys(Ac)-AMC substrate addition measured after 2 hrs by fluorescence assay.

The target of data set [3] is Tyrosine-protein kinase JAK1 (Homo sapiens) (UniProt P23458). The data set is described as follows: Inhibition of JAK1 (unknown origin) at 0.1 uM preincubated for 20 mins followed by [33P]ATP addition measured after 120 mins by Hotspot assay relative to control. The essentials: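 Radiometric HotSpot kinase assay. Buffer: 20 mM HEPES pH 7.5, 10 mM MgCl2, 1 mM EGTA, 0.02% Brij35, 0.02 mg/mL BSA, 0.1 mM Na3VO4, 2 mM DTT, 1% DMSO. Compound added about 20 min before ATP/[33P]ATP (10 μM final). Reactions run 120 min at 25 °C, spotted on P81 filters and washed in phosphoric acid. Activity expressed relative to DMSO after background subtraction. Single-concentration panel at 100 nM in duplicate.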

Data set [4] has as its target Polyamine deacetylase HDAC10 (Homo sapiens, UniProt Q969S8). Put plainly: Inhibition of HDAC10 (unknown origin) preincubated with enzyme followed by fluorogenic Arg-His-Lys-Lys(Ac)-AMC substrate addition measured after 2 hrs by fluorescence assay.
For data set [5], the target named is T2, High affinity nerve growth factor receptor (Homo sapiens, UniProt P04629). Put plainly: Inhibition of human NTRK1 (G475 to G790 residues) expressed in mammalian expression system assessed as residual activity at 100 nM by KINOMEScan assay relative to control. In a few lines:
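DiscoveRx competition-binding panel of 97 kinases, measuring binding to the kinase ATP site rather than catalytic turnover. The test compound was run at a single 100 nM concentration. Results are given as % of control binding.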
Target sequence in this assay (P04629 33-796 limits assumed): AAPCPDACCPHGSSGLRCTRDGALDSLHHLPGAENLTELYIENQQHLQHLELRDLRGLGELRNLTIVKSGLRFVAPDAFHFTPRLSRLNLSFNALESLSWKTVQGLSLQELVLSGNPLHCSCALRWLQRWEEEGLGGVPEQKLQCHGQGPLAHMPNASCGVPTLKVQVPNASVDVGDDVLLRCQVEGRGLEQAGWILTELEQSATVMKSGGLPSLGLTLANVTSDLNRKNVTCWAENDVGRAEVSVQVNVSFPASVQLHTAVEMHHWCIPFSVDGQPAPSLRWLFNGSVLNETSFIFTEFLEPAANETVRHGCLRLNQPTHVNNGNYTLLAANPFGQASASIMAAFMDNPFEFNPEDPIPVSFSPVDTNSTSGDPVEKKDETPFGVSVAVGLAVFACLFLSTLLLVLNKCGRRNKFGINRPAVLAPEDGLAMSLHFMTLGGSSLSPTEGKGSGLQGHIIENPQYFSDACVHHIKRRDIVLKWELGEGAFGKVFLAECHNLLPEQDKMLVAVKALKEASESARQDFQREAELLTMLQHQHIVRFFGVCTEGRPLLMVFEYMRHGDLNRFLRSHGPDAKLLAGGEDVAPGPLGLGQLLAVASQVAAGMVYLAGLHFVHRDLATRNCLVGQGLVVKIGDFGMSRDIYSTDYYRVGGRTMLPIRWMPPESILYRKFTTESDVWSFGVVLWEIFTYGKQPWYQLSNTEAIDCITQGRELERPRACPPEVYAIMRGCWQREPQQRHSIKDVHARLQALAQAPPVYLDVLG

Data set [6] concerns the target T3, Mast/stem cell growth factor receptor Kit (Homo sapiens, UniProt P10721). The data set is described as follows: Inhibition of human KIT (I571 to D952 residues) expressed in bacterial expression system assessed as residual activity at 100 nM by KINOMEScan assay relative to control. In a few lines: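 Done by DiscoveRx as an ATP-site binding panel covering 97 kinases across the kinome. It measures binding rather than inhibition of phosphate transfer. The compound was tested at 100 nM, and the result is expressed as percent of control binding.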

Data set [7] has as its target T2, High affinity nerve growth factor receptor. The data set is described as follows: Inhibition of human NTRK1 (G475 to G790 residues) expressed in mammalian expression system by KINOMEScan assay.
Target sequence in this assay (P04629 whole entry, the tested form may be a part): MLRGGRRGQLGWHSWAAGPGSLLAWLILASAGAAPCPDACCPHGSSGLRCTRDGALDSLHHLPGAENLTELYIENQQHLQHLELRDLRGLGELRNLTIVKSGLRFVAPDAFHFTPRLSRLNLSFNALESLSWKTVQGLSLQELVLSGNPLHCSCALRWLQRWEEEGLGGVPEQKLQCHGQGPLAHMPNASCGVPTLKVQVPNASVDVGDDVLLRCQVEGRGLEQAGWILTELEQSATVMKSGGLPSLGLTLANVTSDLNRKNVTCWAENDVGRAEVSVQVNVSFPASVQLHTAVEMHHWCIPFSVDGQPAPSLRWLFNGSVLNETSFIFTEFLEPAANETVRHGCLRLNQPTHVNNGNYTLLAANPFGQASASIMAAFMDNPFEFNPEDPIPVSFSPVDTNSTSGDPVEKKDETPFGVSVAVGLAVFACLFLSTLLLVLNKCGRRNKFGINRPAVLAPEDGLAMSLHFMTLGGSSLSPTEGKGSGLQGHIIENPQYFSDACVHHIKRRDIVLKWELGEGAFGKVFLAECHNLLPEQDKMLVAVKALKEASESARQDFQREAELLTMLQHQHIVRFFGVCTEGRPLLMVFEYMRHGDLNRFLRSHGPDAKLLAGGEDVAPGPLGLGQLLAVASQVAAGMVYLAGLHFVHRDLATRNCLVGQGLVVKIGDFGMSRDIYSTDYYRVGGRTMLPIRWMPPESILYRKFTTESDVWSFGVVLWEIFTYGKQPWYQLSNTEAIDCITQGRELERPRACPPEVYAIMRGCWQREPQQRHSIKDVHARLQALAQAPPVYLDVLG
Data set [8] addresses T3, Mast/stem cell growth factor receptor Kit. Put plainly: Inhibition of human KIT (I571 to D952 residues) expressed in bacterial expression system by KINOMEScan assay.
The target in data set [9] is Mitogen-activated protein kinase 8 (Homo sapiens, UniProt P45983). The data set is described as follows: Inhibition of full length human MAPK8 (M1 to Q384 residues) expressed in mammalian expression system by KINOMEScan assay.
Data set [10] in a line: cells. The format is functional, cell-based. Conditions: Homo sapiens, HEL 92.1.7, 36 h.
Data set [11] in a line: Antiproliferative activity against human KG1 cells after 48 hrs by CellTiter-Glo assay. Conditions: KG-1, 48 h. The data set is classed as functional, cell-based.
The subject of data set [12] is MOLM-14. The data set is described as follows: Induction of apoptosis in human MOLM14 cells assessed as necrotic cells at 1.5 uM after 48 hrs by Annexin-V FITC/propidium iodide staining based flow cytometry (reference value: 0.1%). The format is functional. In general terms: A flow cytometer gives signals particle by particle.
The nature of data set [13]: Half life in rat liver microsomes at 3 uM preincubated for 5 mins followed by NADPH addition by LC-MS/MS analysis. The format is ADME. In a few lines:
(§1)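 Male and female rat liver microsomes (0.3 mg protein/mL final) with compound at 3 μM final in 0.1 M phosphate buffer pH 7.4. Preincubated 5 min at 37 °C, then started with NADPH (1 mM final). Sampled at 0, 5, 10, 15, 30 and 45 min and quenched with cold acetonitrile containing internal standard. Read by LC-MS/MS; run in triplicate; midazolam (3 μM) as positive control.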
(Microsomes from liver hold many membrane-bound enzymes, among them those of drug oxidation.)

Data set [14] in a line: Apparent intrinsic clearance in rat liver microsomes at 3 uM preincubated for 5 mins followed by NADPH addition measured after 45 mins by LC-MS/MS analysis. The data set is classed as ADME. Conditions: read-out: CLH(app). The essentials: as §1

T3 sequence (P10721 whole entry, the tested form may be a part): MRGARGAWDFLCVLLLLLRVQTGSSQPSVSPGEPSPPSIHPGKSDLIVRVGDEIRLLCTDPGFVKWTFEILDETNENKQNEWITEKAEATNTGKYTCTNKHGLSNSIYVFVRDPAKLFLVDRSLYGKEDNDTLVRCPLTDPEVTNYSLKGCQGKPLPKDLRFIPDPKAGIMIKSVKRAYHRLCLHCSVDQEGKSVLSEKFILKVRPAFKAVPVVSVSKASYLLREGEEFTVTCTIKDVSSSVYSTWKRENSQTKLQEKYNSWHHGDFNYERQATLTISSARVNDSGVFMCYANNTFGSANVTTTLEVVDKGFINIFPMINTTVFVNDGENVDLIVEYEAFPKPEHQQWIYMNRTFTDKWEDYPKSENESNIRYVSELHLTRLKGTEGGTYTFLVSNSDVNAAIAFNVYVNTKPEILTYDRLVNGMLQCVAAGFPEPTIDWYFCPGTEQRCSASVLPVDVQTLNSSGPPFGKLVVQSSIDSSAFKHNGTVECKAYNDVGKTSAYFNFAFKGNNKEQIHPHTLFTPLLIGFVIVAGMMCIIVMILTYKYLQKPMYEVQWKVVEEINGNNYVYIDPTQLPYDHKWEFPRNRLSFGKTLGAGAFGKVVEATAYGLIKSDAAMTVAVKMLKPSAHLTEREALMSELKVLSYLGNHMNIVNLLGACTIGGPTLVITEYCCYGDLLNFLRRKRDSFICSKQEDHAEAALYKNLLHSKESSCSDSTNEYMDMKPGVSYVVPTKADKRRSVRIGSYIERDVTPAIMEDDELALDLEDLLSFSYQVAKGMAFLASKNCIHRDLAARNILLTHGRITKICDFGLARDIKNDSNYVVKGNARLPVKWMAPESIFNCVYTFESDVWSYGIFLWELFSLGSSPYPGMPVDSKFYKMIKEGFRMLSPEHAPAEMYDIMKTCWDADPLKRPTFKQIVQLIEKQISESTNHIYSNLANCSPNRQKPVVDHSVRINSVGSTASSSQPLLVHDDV
Sequence of Histone deacetylase 1 (Q13547 whole entry, the tested form may be a part): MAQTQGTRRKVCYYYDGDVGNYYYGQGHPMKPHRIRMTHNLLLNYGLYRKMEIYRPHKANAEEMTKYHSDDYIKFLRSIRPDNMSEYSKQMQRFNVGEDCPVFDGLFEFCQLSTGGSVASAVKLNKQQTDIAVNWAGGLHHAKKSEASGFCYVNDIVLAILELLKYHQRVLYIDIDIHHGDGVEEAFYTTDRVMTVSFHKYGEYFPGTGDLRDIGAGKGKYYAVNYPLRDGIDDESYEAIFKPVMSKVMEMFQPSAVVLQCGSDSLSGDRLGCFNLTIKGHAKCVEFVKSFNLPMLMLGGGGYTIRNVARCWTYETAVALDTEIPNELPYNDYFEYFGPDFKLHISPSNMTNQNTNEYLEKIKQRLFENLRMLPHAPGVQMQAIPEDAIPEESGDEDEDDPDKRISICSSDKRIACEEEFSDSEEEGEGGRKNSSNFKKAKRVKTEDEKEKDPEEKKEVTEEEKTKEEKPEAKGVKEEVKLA
Sequence of Mitogen-activated protein kinase 8 (P45983 whole entry, the tested form may be a part): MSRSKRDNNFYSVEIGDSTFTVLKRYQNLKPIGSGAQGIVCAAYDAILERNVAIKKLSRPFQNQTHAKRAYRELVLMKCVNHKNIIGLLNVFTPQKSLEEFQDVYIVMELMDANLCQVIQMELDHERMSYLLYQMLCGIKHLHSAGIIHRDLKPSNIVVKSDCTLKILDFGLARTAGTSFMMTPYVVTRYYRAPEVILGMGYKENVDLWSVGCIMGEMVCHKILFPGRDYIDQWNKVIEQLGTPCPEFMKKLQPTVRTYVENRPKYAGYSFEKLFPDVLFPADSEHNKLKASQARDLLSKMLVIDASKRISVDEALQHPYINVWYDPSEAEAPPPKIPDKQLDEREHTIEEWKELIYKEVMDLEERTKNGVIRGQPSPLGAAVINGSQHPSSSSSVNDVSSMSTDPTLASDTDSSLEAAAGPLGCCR
Sequence of Tyrosine-protein kinase JAK1 (Homo sapiens) (P23458 whole entry): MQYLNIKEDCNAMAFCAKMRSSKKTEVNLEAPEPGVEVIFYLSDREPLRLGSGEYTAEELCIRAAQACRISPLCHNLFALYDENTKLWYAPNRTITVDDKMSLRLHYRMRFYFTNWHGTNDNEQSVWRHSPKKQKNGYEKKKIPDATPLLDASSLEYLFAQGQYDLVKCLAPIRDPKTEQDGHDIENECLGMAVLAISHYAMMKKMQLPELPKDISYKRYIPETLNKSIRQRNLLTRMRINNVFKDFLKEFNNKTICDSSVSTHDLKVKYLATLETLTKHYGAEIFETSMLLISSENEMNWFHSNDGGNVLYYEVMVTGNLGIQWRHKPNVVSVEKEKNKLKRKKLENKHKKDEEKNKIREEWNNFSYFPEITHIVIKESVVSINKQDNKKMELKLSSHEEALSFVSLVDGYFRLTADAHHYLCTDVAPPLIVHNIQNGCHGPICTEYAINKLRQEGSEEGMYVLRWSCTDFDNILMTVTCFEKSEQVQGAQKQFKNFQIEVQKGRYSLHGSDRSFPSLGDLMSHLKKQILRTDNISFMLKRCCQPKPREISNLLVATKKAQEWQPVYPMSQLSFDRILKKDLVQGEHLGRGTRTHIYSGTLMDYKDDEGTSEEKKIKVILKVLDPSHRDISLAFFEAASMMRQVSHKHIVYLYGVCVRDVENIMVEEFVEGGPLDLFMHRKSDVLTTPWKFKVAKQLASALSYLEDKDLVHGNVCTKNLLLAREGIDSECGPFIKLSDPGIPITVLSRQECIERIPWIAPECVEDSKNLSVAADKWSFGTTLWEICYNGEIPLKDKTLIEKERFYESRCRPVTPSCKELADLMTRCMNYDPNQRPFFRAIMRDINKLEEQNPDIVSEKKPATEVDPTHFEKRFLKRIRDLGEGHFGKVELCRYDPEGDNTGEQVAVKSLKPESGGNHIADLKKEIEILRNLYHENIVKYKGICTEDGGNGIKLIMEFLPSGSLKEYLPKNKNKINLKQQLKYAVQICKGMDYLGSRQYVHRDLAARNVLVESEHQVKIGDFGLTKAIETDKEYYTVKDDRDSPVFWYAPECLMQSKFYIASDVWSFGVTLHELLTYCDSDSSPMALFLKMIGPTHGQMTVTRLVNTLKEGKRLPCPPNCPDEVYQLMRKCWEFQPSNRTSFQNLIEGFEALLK

The term IC50 denotes the concentration at which inhibition is half-maximal. Usually inhibition stands for the percentage by which the read-out fell short of the control. Read a high inhibition as a response far below the control. Broadly, the half-life is the time needed for the level to fall by half in the phase considered. Read a high half-life as slow loss. As to `O=C(CCCCCCOc1ccc2cc1COC/C=C/COCc1cccc(c1)-c1ccnc(n1)N2)NO`, the IC50 was 222 nM in data set [1]; 2.1 nM in [2]; 80 nM in data set [4]; 1000 to 10000 nM in [7]; 1000 to 10000 nM in [8]; 1000 to 10000 nM in [9]. Further, the values for the IC50 in [10] and in [11] were 940 nM and 1630 nM, respectively. This molecule had an inhibition in [3] of 8.7%. Moreover, the Activity was determined as 13% in data set [5], 21% in [6] and 0.3% in [12]. Also, the half-life at 3 µM in data set [13] lay within 17.3 to 26.3 min. In data set [14], the CLint scaled at 3 µM is 178 to 272 mL/min/kg.
